HePTP inh: inhibitors of human HePTP phosphatase, primary screen, biochemical, absorbance, leukemia target; Tyrosine-protein phosphatase non-receptor type 7 (Homo sapiens), P35236; recombinant HePTP phosphatase activity, OD absorbance; inhibition, % at 20 µM; actives 0.64% (n = 110,000); AID 521, 2006; in the data active means inhibition above about 50%;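 further: plate controls were vehicle for no effect and reference inhibitor for full effect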
PostGolgi ctrl: growth inhibition of yeast control strain, primary screen, counter-screen for post-Golgi transport modulator project. efflux-deficient yeast background strain, growth absorbance A615, 16 h. inhibition, % at 10 µM. actives 5% (n = 98,000). AID 738, 2007
PLAP activator: PLAP enzyme activators, biochemical, luminescence, HTS | purified PLAP enzyme, luminescent substrate read-out; stronger effect = higher value | activation fold at 20 µM | actives 1.2% (n = 96,000); in the data active means activation fold above about 2
Target sequence (P05187 whole entry, looked up): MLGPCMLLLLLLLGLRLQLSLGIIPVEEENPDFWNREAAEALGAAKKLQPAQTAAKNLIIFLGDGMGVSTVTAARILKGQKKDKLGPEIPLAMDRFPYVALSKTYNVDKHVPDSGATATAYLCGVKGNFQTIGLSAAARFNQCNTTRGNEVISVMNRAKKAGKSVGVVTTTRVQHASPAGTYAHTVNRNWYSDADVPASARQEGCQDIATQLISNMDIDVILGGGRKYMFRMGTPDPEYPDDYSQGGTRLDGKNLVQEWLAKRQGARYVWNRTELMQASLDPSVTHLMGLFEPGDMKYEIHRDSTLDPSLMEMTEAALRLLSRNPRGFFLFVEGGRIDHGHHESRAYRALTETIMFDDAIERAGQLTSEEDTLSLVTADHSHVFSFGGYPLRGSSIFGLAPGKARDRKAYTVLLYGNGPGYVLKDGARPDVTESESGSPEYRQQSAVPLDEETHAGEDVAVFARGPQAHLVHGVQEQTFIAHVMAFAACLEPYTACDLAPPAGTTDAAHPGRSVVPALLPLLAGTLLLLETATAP
PostGolgi yeast: phenotypic screen on post-Golgi transport, primary screen. inhibition, % at 10 µM. actives 0.9% (n = 98,000). post-Golgi transport phenotypic cell assay;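 further: yeast cells grown in 1536-well plates; yeast grown about 18 h at 30C before absorbance read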
Ecoli tolC: growth inhibitors of E. coli tolC mutant, primary screen, strain BW25113 ΔtolC::kan, 384-well; OD615; growth inhibition, % at 10 µM (by protocol); AID 573, 2007; actives 2.2% (n = 65,000);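 active means growth inhibition at or above a cutoff equal to the mean over every tested compound plus 3 SD, cut at about 60% in these data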;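 further: growth measured after 20 h incubation at 37 °C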
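test system = E. coli BW25113 ΔtolC::kan bacteria | medium = LB with kanamycin 50 µg/mL | signal = OD at 615 nm | schedule = 37 °C, 20 h exposure | evaluation = % inhibition of E. coli growth | compound dosing = one dose of 10 µM final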
E coli WT exp: growth inhibitors of wild-type E. coli, primary screen, strain BW25113, expanded library, OD600 | growth inhibition, % at 100 µM | AID 710, 2007 | OD600 absorbance | actives 0.15% (n = 98,000);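 active means growth inhibition above about 50% at one test dose, limit read from the data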;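 further: growth measured after 20 h incubation at 37 °C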
The depositor's hits bear a star; nt = not tested or not shown. In the library only some 5.5% were active in any assay of this set; here they are far more common. Unless noted, no stated cut-off is given here; in the data, active means inhibition above about 30%; inactive means the rest.

SMILES	HePTP inh	PostGolgi ctrl	PLAP activator	PostGolgi yeast	Ecoli tolC	E coli WT exp
CCOC(=O)CNC(=O)CSc1nc2nc(C)c(Br)cc2[nH]1	-5	8	2.3*	0	2	4
CC(=O)Nc1ccc(S(=O)(=O)Nc2cccc(C(C)=O)c2)cc1	8	nt	nt	nt	nt	nt
CCCc1cc(=O)[nH]c(SCc2ccccc2Cl)n1	nt	45*	1	4	nt	5
CC(=O)OCc1cc(C)cc(C=O)c1C	-9	nt	nt	nt	nt	nt
O=C(Cn1cc2c(n1)CCCCC2)N1CCc2ccccc2C1	2	12	1	3	3	4
O=C(Nc1ccc(OCc2ccccc2)cc1)c1cncc(Br)c1	-2	nt	nt	nt	nt	nt
COC(=O)[C@]1(C)C=C2C3=CC(=O)C4[C@@]5(C)CCC(O)C(C)(C)C5CC[C@@]4(C)[C@]3(C)CC[C@@]2(C)CC1 (stereo not given in full)	24	nt	nt	nt	nt	nt
CS(=O)(=O)N1CCN(c2ccccc2NC(=O)Cc2ccccc2)CC1	8	10	0.9	-3	2	3
O=C(c1ncc[nH]1)c1ccccc1C(=O)N1CCOCC1	17	33*	1	-1	-15	9
Cn1c(C(=O)NCCN2CCc3ccccc3C2)cc2c(=O)n(C)c3ccccc3c21	5	34*	1.9	-10	56	-1
O=C1CC(c2cccc([N+](=O)[O-])c2)c2ccc3ccccc3c2N1 (stereo not given)	nt	54*	0.9	9	nt	-3
COc1ccccc1/C=N\NC(=O)c1cc(C(C)(C)C)[nH]n1	5	nt	nt	nt	nt	nt
COc1cc(C2C(C(=O)Nc3ccccc3C)=C(C)NC3=C2C(=O)CCC3)cc(OC)c1OC (stereo not given)	-12	nt	nt	nt	nt	nt
CCCN1CCN(C(=O)CCCn2c(C)c3cnn(-c4ccccc4)c(=O)c3c2C)CC1	1	31*	1.6	-3	-4	3
N#Cc1c(N)c(C#N)c(-c2ccc(O)cc2)c2c1CCCC2	-6	34*	1.1	7	26	10
COC(=O)c1cc(NC(=O)Nc2cccc(Cl)c2)ccc1Cl	nt	41*	1.1	25	nt	2
c1ccc(COc2ccc(CN3CCN(c4ccccn4)CC3)cc2)cc1	nt	9	1.6	73*	nt	5
O=C(CSc1n[nH]c(-c2cccs2)n1)N1CCN(S(=O)(=O)c2ccccc2)CC1	12	-4	1.1	6	5	-6
CC(=O)CC(=O)NC12CC3CC(CC(C3)C1)C2	-7	nt	nt	nt	nt	nt
COc1ccc(N2CCN(C(=O)CCCn3c(=O)[nH]c4cc(Cl)ccc4c3=O)CC2)cc1	nt	15	2*	6	nt	-10
COc1ccc(Cl)cc1NC(=O)CSc1nnc(Cc2cccn2C)n1-c1ccc(F)cc1	9	32*	1.4	4	16	-2
CCCSc1nc(NCc2ccco2)c2c3c(sc2n1)COC(C)(C)C3	nt	47*	1	-1	nt	-6
CCc1ccc(OCC(=O)Nc2ccc(OC(F)(F)F)cc2)cc1	-2	nt	nt	nt	nt	nt
CCOc1ccc(NC(=O)CNC(=O)c2cn(-c3ccccc3OC)c(=O)c3ccccc23)cc1	nt	-5	2*	-2	nt	-2
CCCCCc1ccc(CC(=O)Nn2c(C)nc3ccccc3c2=O)cc1	nt	41*	1.5	-3	nt	-2
SMILES	HePTP inh	PostGolgi ctrl	PLAP activator	PostGolgi yeast	Ecoli tolC	E coli WT exp
O=C1C2C3C=CC(C3)C2C(=O)N1/N=C/c1cn(Cc2ccccc2)c2ccccc12 (stereo not given)	nt	32*	nt	5	nt	-6
CC(=O)Nc1nc2n(n1)C(c1ccc(Cl)cc1)C=C(C)N2 (stereo not given)	11	9	1.6	5	-11	-2
Cc1ccccc1NC(=O)NCCCN1CCN(c2ccccc2)CC1	nt	2	2.8*	-9	nt	7
O=C1CCCN1CCCNc1ncnc2c1[nH]c1ccc(Cl)cc12	12	2	1	1	2	14
Cc1ccc(-n2c(C3CC3c3ccc(Cl)cc3)n[nH]c2=S)cc1 (stereo not given)	nt	11	1.1	-1	nt	5
CS(=O)(=O)Nc1ccc(C(=O)NCc2cccnc2)cc1	3	31*	0.8	0	-8	0
Cc1cccc(N2CCN(C(=O)c3cn(C)c(=O)c4c3c3ccccc3n4C)CC2)c1C	6	60*	1.2	3	83*	-1
COc1ccc(-c2cc(=O)[nH][nH]2)cc1OC	nt	4	2.2*	-2	nt	-3
Cc1noc(C)c1S(=O)(=O)Nc1ccc(C(=O)N2CCN(c3cccc(Cl)c3)CC2)cc1	nt	12	1.8	18	nt	0
Cc1cc(C)n(CCn2nc(C)cc2C)n1	2	37*	1.1	-2	-32	-4
COc1ccc(-n2nnnc2SCC(=O)c2cc3ccccc3o2)cc1	9	35*	1	1	10	-9
O=C(N/N=C\c1ccc[nH]1)c1cccs1	4	nt	nt	nt	nt	nt
O=c1cc(CSc2nc3ccccc3[nH]2)c2ccccc2[nH]1	nt	7	0.9	-6	nt	-7
CCSCC1COC(c2cccn2Cc2ccc(C)cc2)=N1 (stereo not given)	8	17	1.1	4	61*	2
Cc1ccc(Cl)c(OCCCN2CCCCC2)c1	-10	nt	nt	nt	nt	nt
COc1ccc(Cl)cc1C(=O)NC(=S)Nc1cc(-c2nc3ccccc3[nH]2)ccc1C	nt	35*	nt	-3	nt	-13
COCCOC(=O)C1=C(C)N=c2s/c(=C\c3ccccc3Cl)c(=O)n2C1c1ccc(OC)cc1 (stereo not given)	6	nt	nt	nt	nt	nt
Cc1ccc(C)n1-n1cnc2sc(-c3ccccc3)cc2c1=O	1	26	1	-7	88*	-15
CCn1c(SCC(=O)Nc2nc(-c3ccccc3)cs2)nnc1-c1ccccc1O	-3	42*	1.5	3	86*	-1
O=C(O)C1Nc2c(cccc2[N+](=O)[O-])C2C=CCC12 (stereo not given)	104*	nt	nt	nt	nt	nt
N/C(=N/O)c1nc(N2CCCCC2)nc(N2CCCCC2)n1	9	-5	nt	0	56	3
O=C(CCCSc1nc2ccccc2[nH]1)Nc1nnc(-c2ccccc2)o1	nt	4	2.1*	-3	38	15
Cc1nc(C)c(/C(O)=C/c2nc3ccc([N+](=O)[O-])cc3oc2=O)s1	1	nt	nt	nt	nt	nt
CCn1c(SCC(=O)N(C(C)C)C(C)C)nnc1-c1cc2ccccc2cc1O	11	46*	2*	2	15	4
O=C(O)c1cc(-c2ccc(/C=N/Nc3ccc(Cl)cc3)o2)ccc1Cl	5	10	1.2	63*	nt	4
SMILES	HePTP inh	PostGolgi ctrl	PLAP activator	PostGolgi yeast	Ecoli tolC	E coli WT exp
CCOc1ccc(C)cc1S(=O)(=O)NC1CCCCC1	4	2	2.2*	0	7	11
Cc1nc(N2CCN(c3ccccc3)CC2)nc2c1C(=O)CCC2	5	22	1.3	11	91*	-1
CC1=C(C#N)c2nc(N)c(C#N)c(C)c2/C1=C\c1ccccc1	4	nt	nt	nt	74*	nt
CC(=O)Nc1ccc(Nc2ncnc3c2cnn3-c2cccc(C)c2)cc1	4	13	1	-6	-20	-7
COC(=O)CCN1C(=O)/C(=C\c2ccc(C)cc2)SC1=S	0	nt	nt	nt	nt	nt
Cc1nn(CC(=O)NNC(=S)Nc2ccccc2)c(C)c1[N+](=O)[O-]	nt	3	1.9	-5	nt	2
O=C(Nc1cccc(Cl)c1)Nc1nnc(-c2ccc(Cl)cc2Cl)s1	-9	nt	nt	nt	nt	nt
